From PubChem BioAssay come the findings set out here.

Assay [1] is described as follows: inhibitors of TNFa-induced NFkB p65 translocation, primary screen, imaging, HUVEC, MLSMR starter and 10KST1 sets (AID 438;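 active = inhibition above 20% together with a positive visual image hit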;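 also: compound added about 3h40 before a 20 min TNFalpha stimulation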;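 as to inhibition: signal is the nuclear over cytoplasmic p65 intensity ratio per well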). The conditions noted are these: HUVEC TNFa-induced p65 nuclear translocation; cell count: measured here: nuclei count (cytotoxicity indicator), at 2.08 µM; inhibition: at 2 µM, stronger effect = higher value, 0% TNFa-plus-vehicle, 100% no-TNFa wells.
Assay [2] in a line: inhibitors of mutant huntingtin aggregation, primary screen, imaging, exon1htt(103Q)mCFP cells, high-content imaging (AID 483;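 active = visual image review flags a hit and inhibition of aggregation exceeds 20%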;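 also: compound exposure lasted 3 days before fixation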;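 as to nuclei count: percent of the per-plate median nuclei count of sample wells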). Particulars: exon1htt(103Q)mCFP cell line, aggregate imaging, at 2 µM; inhibition of aggregation: stronger effect = higher value; nuclei count: measured here: cell count, toxicity.
A short description of assay [3]: inhibitors of E-selectin induction by TNFa, primary screen, imaging, HUVEC, immunofluorescence, MLSMR starter and 10KST1 sets (AID 487;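 active = visually confirmed hit in the image check and inhibition above 20%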;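 as to inhibition: signal is fraction of cell area covered by stained E-selectin grains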;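 as to nuclei count: 100% = median nuclei count of all wells on the same plate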). The conditions noted are these: HUVEC TNFalpha-induced E-selectin immunofluorescence imaging, at 2 µM; inhibition: stronger effect = higher value; nuclei count: measured here: cell number, toxicity.
In assay [4] the target is Voltage-gated potassium channel subunit beta-2 (Rattus norvegicus) (UniProt P62483). Briefly: KvBeta enzyme negative modulators, primary screen, biochemical, NADPH fluorescence (AID 622;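 active = fluorescence slope higher than the sample average by over 3 SD, cut at about -0.22 in these data, passing the limit was not always enough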;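 also: slope of raw intensity against log time taken from 70 to 1610 s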). The conditions noted are these: recombinant KvBeta, 4-cyanobenzaldehyde reduction, at 10 µM, stronger effect = higher value.
Voltage-gated potassium channel subunit beta-2 (Rattus norvegicus), sequence (P62483 whole entry, looked up): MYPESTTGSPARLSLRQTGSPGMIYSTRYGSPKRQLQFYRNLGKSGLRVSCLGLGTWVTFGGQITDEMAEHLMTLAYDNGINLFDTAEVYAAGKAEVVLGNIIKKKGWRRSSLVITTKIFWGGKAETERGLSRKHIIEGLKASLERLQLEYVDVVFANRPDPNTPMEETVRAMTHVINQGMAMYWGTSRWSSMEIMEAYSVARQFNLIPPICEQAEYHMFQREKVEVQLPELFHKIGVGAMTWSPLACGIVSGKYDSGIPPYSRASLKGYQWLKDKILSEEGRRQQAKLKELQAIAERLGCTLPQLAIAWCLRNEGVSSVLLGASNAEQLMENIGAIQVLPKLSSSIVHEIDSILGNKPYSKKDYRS
Assay [5] shares this target. Description: KvBeta positive modulators, primary screen, biochemical, NADPH fluorescence (AID 623;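 active = NADPH fluorescence slope more negative than the mean of all samples by about 3 SD, 99.7% confidence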;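 also: fluorescence intensity change per second fitted from 20 to 320 s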). The conditions noted are these: Recombinant KvBeta, NADPH fluorescence decrease slope, 10 min; at 10 µM; stronger effect = lower value.
The target in assay [6] is Muscarinic acetylcholine receptor M4 (Homo sapiens) (UniProt P08173). Description: compounds altering M4/GIRK thallium flux, either direction, primary screen, M4 allosteric agonist project, cell-based, HEK293 M4/GIRK, BTC-AM (AID 625;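 active = fluorescence slope after compound addition differing from the mean of all tested samples at 99.7% confidence, mostly higher but some lower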;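 also: thallium influx through GIRK channels coupled to M4 in HEK293 cells with BTC-AM dye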). Particulars: at 10 µM, actives lie on both sides. The method in brief: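 Material: M4/GIRK1/GIRK2 stable HEK293 cell line. Medium: pH 7.3 thallium assay buffer. Dosing: single compound concentration, 10 µM final. Schedule: 1 h dye loading, 2 min kinetic read. Measured by: kinetic fluorescence with BTC-AM dye. Read-out: post-addition slope, 15–24 s, of baseline-normalized fluorescence. Benchmarks: carbachol and DMSO controls.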
Muscarinic acetylcholine receptor M4 (Homo sapiens), sequence (P08173 whole entry, looked up): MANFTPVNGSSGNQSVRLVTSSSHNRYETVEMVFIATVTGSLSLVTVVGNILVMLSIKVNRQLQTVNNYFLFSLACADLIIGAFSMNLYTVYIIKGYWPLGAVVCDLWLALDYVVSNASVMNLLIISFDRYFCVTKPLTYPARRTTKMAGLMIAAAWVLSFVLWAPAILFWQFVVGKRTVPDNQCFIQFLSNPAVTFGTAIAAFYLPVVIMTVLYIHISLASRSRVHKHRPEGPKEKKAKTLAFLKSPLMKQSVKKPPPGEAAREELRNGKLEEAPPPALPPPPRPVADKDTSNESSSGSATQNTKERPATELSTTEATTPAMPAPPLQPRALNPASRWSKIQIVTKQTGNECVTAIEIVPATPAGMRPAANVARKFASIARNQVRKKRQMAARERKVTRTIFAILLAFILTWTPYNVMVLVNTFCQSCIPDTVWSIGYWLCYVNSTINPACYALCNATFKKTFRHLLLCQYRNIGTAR

Assay [7] can be described thus: inhibitors of Sendai virus-induced IRF3 signaling, primary screen, TLR/RLR signaling modifier project, cell-based, Sendai virus stimulus, luciferase, 10K MLSCN set (AID 602276;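 active = inhibition at or above 50% at 10 µM; inactive = inhibition below 50%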;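 also: firefly luciferase from ISG56 promoter only with Renilla not read in this screen; 0% = Sendai virus plus DMSO and 100% = medium plus DMSO without virus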). The conditions noted are these: HEK293 RL24 IRF3 luciferase reporter, at 10 µM, stronger effect = higher value. A general note: Reporter assays use an easily measured gene product as a stand-in for the process of interest.

The nature of assay [8]: inhibitors of poly I:C-induced TLR3 signaling, primary screen, cell-based, poly I:C stimulus, luciferase, 10K MLSCN set (AID 602277). Particulars: HEK293-TLR3 RL24 IRF3 luciferase reporter, at 10 µM, stronger effect = higher value.

For orientation: inhibition means the change of the read-out against control, counted positive when it falls.

Active and inactive are the calls of the source.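 The calls were made as follows, unless noted: active = inhibition of the reporter signal at or above 50%; inactive = inhibition below 50%.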

For `Cc1ccc(S(=O)(=O)Cc2ccc(C(=O)NCCCN3CCN(C)CC3)o2)cc1`, in assay [1], the cell count was found to be 597. In addition, the inhibition is 2.3% (inactive) in assay [1], 22.2% (inactive) in assay [3], 14.1% (inactive) in assay [7] and 100% (active) in assay [8]. For the same molecule, in assay [2], the inhibition of aggregation is -11.8% (inactive). Besides, the nuclei count in assay [2] worked out at 101%; in assay [3], 115%. In addition, the fluorescence slope in assay [4] is -0.517 (inactive); in assay [6], 0.00533 (inactive). Moreover, the NADPH fluorescence slope in assay [5] is 1.7e-05 (inactive).
Consider `COc1ccccc1NC1=NC2(CCCC2)N=C(N)N1`, for which the cell count in assay [1] amounted to 313. In addition, the inhibition in assay [1] is -9.5% (inactive); in assay [3], 18% (inactive); in assay [7] it was 7.65% (inactive); in assay [8] it was 19.3% (inactive). In addition, the inhibition of aggregation in assay [2] is -26.7% (inactive). The results for the nuclei count in assay [2] and in assay [3] were 115% and 124%, respectively. Further, the fluorescence slope is -0.569 (inactive) in assay [4] and 0.00551 (inactive) in assay [6]. Further, in assay [5], the NADPH fluorescence slope is -6.5e-06 (inactive).
In the case of `CCCCCCn1c(SCCCC)nc2c1c(=O)[nH]c(=O)n2C`, the cell count in assay [1] stood at 384. Further, the inhibition in assay [1] is -8% (inactive); in assay [3], -10.4% (inactive); in assay [7], 0.691% (inactive); in assay [8], 10.6% (inactive). In addition, the inhibition of aggregation in assay [2] is -12.5% (inactive). Further, the figures for the nuclei count in assay [2] and in assay [3] were 101% and 104%, respectively. Besides, the fluorescence slope was -0.543 (inactive) in assay [4] and 0.00572 (inactive) in assay [6]. Further, the NADPH fluorescence slope in assay [5] was -3.9e-05 (inactive).
On to `COc1cccc(/C(O)=C2/C(=O)C(=O)N(CCN3CCOCC3)C2c2cccnc2)c1` (centres undefined), for which the cell count in assay [1] was 270. In addition, the inhibition was 15% (inactive) in assay [1], -37.6% (inactive) in assay [3], -4.6% (inactive) in assay [7] and 9.66% (inactive) in assay [8]. The inhibition of aggregation in assay [2] is 5.3% (inactive). Moreover, the nuclei count stood at 107% in assay [2] and 117% in assay [3]. Further, the fluorescence slope in assay [4] was -0.576 (inactive); in assay [6] it was 0.00687 (inactive). For the same molecule, the NADPH fluorescence slope in assay [5] was -1.6e-05 (inactive).
`CCNc1nc(NC(C)C)nc(N(C#N)CCOc2ccc(Cl)cc2Cl)n1`: the cell count in assay [1] was determined as 603. Besides, the inhibition in assay [1] was -8.6% (inactive); in assay [3], -123% (inactive); in assay [7], 15.5% (inactive); in assay [8], -2.09% (inactive). Further, the inhibition of aggregation in assay [2] was 20.7% (inactive). Besides, the nuclei count came to 98.5% in assay [2] and 96.3% in assay [3]. Further, the fluorescence slope is -0.446 (inactive) in assay [4] and 0.00644 (inactive) in assay [6]. Besides, the NADPH fluorescence slope in assay [5] is -3.7e-05 (inactive).
With `CCOC(=O)CSc1nc2ccccc2c(=O)n1NC(=O)c1ccccc1`, the cell count in assay [1] was 472. The inhibition in assay [1] is -5.7% (inactive); in assay [3], 10.7% (inactive); in assay [7] it was 1.47% (inactive); in assay [8], -19.8% (inactive). For the same molecule, in assay [2], the inhibition of aggregation was -2% (inactive). Further, the nuclei count in assay [2] was determined as 119%; in assay [3], 92.2%. Moreover, the fluorescence slope in assay [4] is -0.445 (inactive); in assay [6] it was 0.00551 (inactive). Besides, in assay [5], the NADPH fluorescence slope was 3.6e-06 (inactive).
In the case of `COc1ccc(-c2cnc(SCC(=O)Nc3ccc4c(c3)OCO4)n2Cc2ccco2)cc1`, the cell count in assay [1] is 450. Further, the inhibition is 17.8% (inactive) in assay [1], -1.8% (inactive) in assay [3], 2.4% (inactive) in assay [7] and 36.8% (inactive) in assay [8]. Moreover, in assay [2], the inhibition of aggregation is -8.7% (inactive). For the same molecule, the nuclei count in assay [2] came out at 105%; in assay [3], 110%. Besides, the fluorescence slope in assay [4] was -0.5 (inactive); in assay [6] it was 0.00501 (inactive). Besides, the NADPH fluorescence slope in assay [5] was -2.5e-05 (inactive).
With `COc1ccc(N2CCN(C(=O)CSc3ccccc3N)CC2)cc1`, the cell count in assay [1] is 334. Moreover, the inhibition in assay [1] was -3% (inactive); in assay [3], -18.9% (inactive); in assay [7], 4.54% (inactive); in assay [8], 22.7% (inactive). The inhibition of aggregation in assay [2] is 7.8% (inactive). Besides, the figures for the nuclei count in assay [2] and in assay [3] were 96.1% and 106%, respectively. The fluorescence slope is -0.501 (inactive) in assay [4] and 0.00478 (inactive) in assay [6]. The NADPH fluorescence slope in assay [5] is -0.00016 (inactive).
With `COc1ccc(N2CCN(C(=O)CSc3nnc4n3C(C)(C)Cc3ccccc3-4)CC2)cc1`, the cell count in assay [1] stood at 548. In addition, the inhibition in assay [1] is 7.7% (inactive); in assay [3], -14.4% (inactive); in assay [7] it was 4.92% (inactive); in assay [8], -6.84% (inactive). In assay [2], the inhibition of aggregation is -9.9% (inactive). Besides, the nuclei count in assay [2] and in assay [3] was 104% throughout. The fluorescence slope in assay [4] is -0.572 (inactive); in assay [6], 0.00723 (inactive). Moreover, in assay [5], the NADPH fluorescence slope was -3.1e-05 (inactive).
Consider `Cc1ccc(S(=O)(=O)N(C)CC(=O)NC2CC(C)(C)NC(C)(C)C2)cc1`, for which, in assay [1], the cell count came out at 331. Further, the inhibition was -6.6% (inactive) in assay [1], 1.9% (inactive) in assay [3], 11.7% (inactive) in assay [7] and 22.6% (inactive) in assay [8]. Also, in assay [2], the inhibition of aggregation was 6.2% (inactive). For the same molecule, the nuclei count came to 98.6% in assay [2] and 89.8% in assay [3]. The fluorescence slope in assay [4] was -0.555 (inactive); in assay [6], 0.00697 (inactive). In addition, the NADPH fluorescence slope in assay [5] was -1.8e-05 (inactive).
On to `CCOC(=O)C1CCCN(c2nc3ccccc3nc2C(C#N)C(=O)NCc2ccccc2)C1` (centres undefined), for which the cell count in assay [1] worked out at 703. Besides, the inhibition in assay [1] was 9.6% (inactive); in assay [3], -40% (inactive); in assay [7] it was 7.48% (inactive); in assay [8], 12.6% (inactive). Also, the inhibition of aggregation in assay [2] is -4.3% (inactive). In addition, the nuclei count in assay [2] stood at 103%; in assay [3] it was 126%. Further, the fluorescence slope is -0.459 (inactive) in assay [4] and 0.00538 (inactive) in assay [6]. Also, the NADPH fluorescence slope in assay [5] was -2.8e-05 (inactive).
Turning to `CN(CC(O)COCc1cccs1)C1CCCCC1` (centres undefined), the cell count in assay [1] amounted to 305. The inhibition in assay [1] was 10.6% (inactive); in assay [3], -5.5% (inactive); in assay [7], 11.7% (inactive); in assay [8] it was 17.5% (inactive). In assay [2], the inhibition of aggregation was 1.5% (inactive). Further, the nuclei count was 95.2% in assay [2] and 105% in assay [3]. Also, the fluorescence slope in assay [4] is -0.448 (inactive); in assay [6], 0.00729 (inactive). Also, the NADPH fluorescence slope in assay [5] was -4.5e-05 (inactive).
`CC1(c2ccncc2)Nc2ccccc2-c2nc3ccccc3n21` (centres undefined): the cell count in assay [1] was found to be 394. The inhibition in assay [1] is -13.4% (inactive); in assay [3], -182% (inactive); in assay [7] it was 6.46% (inactive); in assay [8] it was -10% (inactive). In assay [2], the inhibition of aggregation is 6.2% (inactive). Moreover, the nuclei count worked out at 69.9% in assay [2] and 122% in assay [3]. Further, the figures for the fluorescence slope in assay [4] and in assay [6] were -0.454 (inactive) and 0.00581 (inactive), respectively. In addition, in assay [5], the NADPH fluorescence slope was -2.1e-05 (inactive).
For `COc1ccc(OC)c(S(=O)(=O)Nc2ccc(C(N)=O)cc2)c1`, the cell count in assay [1] is 684. The inhibition is -2.6% (inactive) in assay [1], -57% (inactive) in assay [3], 18.4% (inactive) in assay [7] and 23.9% (inactive) in assay [8]. Moreover, in assay [2], the inhibition of aggregation is -13.7% (inactive). Besides, the nuclei count in assay [2] was 107%; in assay [3], 113%. Also, the fluorescence slope in assay [4] was -0.519 (inactive); in assay [6], 0.00432 (inactive). The NADPH fluorescence slope in assay [5] is -0.000185 (inactive).
